The source made the active and inactive calls.
What was measured:
[1] = target: Methionine aminopeptidase 2 (Homo sapiens) (UniProt P50579); assay: Inhibition of human recombinant METAP2 at 200 uM by HxBPyne probe-based competitive activity based protein profiling assay in presence of 200 uM HxBpane competitor
Procedure, shortened: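 Metalloprotease at 1.6 μM final in PBS, without liver proteome. HxBPyne probe cocktail 20 μM final, with inhibitor 200 μM or DMSO. Preincubated 30 min on ice, then irradiated 365 nm for 1 h on ice. Rhodamine-azide click chemistry, then SDS-PAGE and in-gel fluorescence scanning. Integrated band intensity expressed as % of DMSO control.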

[2] = target: Endoplasmic reticulum aminopeptidase 1 (Homo sapiens) (UniProt Q9NZ08); assay: Inhibition of human recombinant PILS-AP at 200 uM by HxBPyne probe-based competitive activity based protein profiling assay in presence of 5 uM HxBpane competitor
Procedure, shortened: (§1)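 Recombinant enzyme at 0.5 μM final in mouse liver soluble proteome (1 mg protein/mL in PBS). HxBPyne probe cocktail 0.5 μM total final, with inhibitor 200 μM or DMSO. Preincubated 30 min on ice, then UV 365 nm for 1 h on ice. Rhodamine-azide click chemistry, 1 h RT in dark. SDS-PAGE with in-gel fluorescence; band intensity given as % of DMSO control.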

[3] = target: Matrix metalloproteinase-24 (Homo sapiens) (UniProt Q9Y5R2); assay: Inhibition of human recombinant MMP24 at 200 uM by HxBPyne probe-based competitive activity based protein profiling assay in presence of 5 uM HxBpane competitor; procedure, shortened: as §1

Measured: Activity

Chain of Endoplasmic reticulum aminopeptidase 1 (Homo sapiens) (Q9NZ08 whole entry): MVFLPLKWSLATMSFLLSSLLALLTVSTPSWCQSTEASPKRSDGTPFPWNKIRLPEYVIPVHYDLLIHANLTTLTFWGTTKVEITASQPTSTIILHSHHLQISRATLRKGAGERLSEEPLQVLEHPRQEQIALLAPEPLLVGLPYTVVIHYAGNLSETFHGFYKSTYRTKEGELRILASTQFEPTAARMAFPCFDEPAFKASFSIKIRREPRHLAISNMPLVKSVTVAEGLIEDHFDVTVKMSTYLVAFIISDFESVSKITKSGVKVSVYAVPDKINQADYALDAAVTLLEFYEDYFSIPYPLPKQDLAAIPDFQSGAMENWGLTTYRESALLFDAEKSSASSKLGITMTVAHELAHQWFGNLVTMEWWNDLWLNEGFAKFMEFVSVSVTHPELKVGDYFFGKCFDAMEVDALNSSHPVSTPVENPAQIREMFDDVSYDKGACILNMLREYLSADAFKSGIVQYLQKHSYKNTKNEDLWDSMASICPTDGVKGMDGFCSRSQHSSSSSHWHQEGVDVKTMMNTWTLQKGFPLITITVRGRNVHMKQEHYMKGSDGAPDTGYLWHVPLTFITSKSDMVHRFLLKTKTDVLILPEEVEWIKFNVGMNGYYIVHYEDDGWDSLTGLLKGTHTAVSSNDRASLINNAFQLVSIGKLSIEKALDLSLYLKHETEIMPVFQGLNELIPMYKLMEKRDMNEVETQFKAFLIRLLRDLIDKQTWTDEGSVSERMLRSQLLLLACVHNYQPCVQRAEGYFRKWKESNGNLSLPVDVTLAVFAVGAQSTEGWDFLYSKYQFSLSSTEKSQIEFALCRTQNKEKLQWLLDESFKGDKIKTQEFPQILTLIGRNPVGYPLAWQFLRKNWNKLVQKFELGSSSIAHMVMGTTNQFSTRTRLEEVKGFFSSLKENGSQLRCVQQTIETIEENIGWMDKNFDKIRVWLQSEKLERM
Chain of Matrix metalloproteinase-24 (Homo sapiens) (Q9Y5R2 whole entry): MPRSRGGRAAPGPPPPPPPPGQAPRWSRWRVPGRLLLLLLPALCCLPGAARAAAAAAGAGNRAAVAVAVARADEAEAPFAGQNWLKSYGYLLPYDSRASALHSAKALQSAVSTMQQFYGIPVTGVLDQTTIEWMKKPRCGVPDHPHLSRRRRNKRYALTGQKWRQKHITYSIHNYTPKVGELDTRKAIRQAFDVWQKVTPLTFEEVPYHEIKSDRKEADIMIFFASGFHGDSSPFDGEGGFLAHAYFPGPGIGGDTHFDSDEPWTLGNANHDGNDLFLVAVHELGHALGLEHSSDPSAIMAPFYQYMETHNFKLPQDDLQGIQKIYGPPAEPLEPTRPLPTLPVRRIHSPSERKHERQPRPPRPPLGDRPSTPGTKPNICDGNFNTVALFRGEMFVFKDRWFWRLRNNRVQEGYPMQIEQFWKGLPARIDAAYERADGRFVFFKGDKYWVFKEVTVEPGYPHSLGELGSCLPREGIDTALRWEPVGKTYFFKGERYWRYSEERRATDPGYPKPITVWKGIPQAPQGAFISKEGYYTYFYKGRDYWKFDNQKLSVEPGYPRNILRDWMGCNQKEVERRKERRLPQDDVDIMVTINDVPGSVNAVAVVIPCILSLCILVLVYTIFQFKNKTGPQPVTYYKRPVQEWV
Chain of Methionine aminopeptidase 2 (Homo sapiens) (P50579 2-478 limits assumed): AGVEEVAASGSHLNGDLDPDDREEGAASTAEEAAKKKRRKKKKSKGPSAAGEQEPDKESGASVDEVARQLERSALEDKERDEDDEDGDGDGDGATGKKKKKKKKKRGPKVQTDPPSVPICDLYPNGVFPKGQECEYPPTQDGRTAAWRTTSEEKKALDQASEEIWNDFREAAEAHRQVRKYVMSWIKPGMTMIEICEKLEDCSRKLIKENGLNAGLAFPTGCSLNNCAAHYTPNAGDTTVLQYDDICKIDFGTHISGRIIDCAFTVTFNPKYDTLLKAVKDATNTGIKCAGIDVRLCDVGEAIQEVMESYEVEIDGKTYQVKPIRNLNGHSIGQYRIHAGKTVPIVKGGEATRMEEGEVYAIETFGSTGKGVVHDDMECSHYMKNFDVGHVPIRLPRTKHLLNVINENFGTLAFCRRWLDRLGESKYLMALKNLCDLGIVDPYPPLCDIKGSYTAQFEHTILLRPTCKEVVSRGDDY

Oc1nc(SCc2ccc(Cl)cc2)nc2c1CCC2
inactive: all assays above

COc1ccc(CSc2nc(C)cc(O)n2)cc1
inactive: all assays above

Reference: ChEMBL document CHEMBL1140994, “Ranking the selectivity of PubChem screening hits by activity-based protein profiling: MMP13 as a case study” (Bioorg Med Chem, 2009)
